Assays:
[1] = Cytotoxicity against rat L6 cells assessed as cell growth inhibition incubated for 6 days by resazurin dye based assay; assay type: toxicity
Outline: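 Rat L6 myoblasts seeded at 1×10⁴ mL⁻¹ in RPMI-1640 with a range of compound concentrations, 6 days at 37 °C; resazurin added, 6 h further, fluorescence ex 545/em 590 nm.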

[2] = Selectivity index, ratio of EC50 for cytotoxicity against rat L6 cells to EC50 for antitrypanosomal activity against bloodstream form of Trypanosoma brucei brucei 221a variant; assay type: toxicity, cell-based; details: read-out: Ratio EC50
Outline: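 L6 rat myoblasts seeded at 1×10^4 mL^-1 in RPMI-1640 with a compound concentration range for 6 days at 37 °C. Resazurin added for 6 h, then fluorescence read.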

Trypanosoma brucei = experiment: Antitrypanosomal activity against blood stream form of Trypanosoma brucei 221a variant assessed as parasite growth inhibition measured after 48 hrs by resazurin dye based fluorescence analysis; assay type: functional, organism-based; details: for EC50: 48 h; for EC90: time 48 hrs
Outline: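 Bloodstream-form T. b. brucei 221a (MiTat1.2a) in modified Iscove's medium at 37 °C, started at 2.5×10^4 mL^-1 with a concentration range. After 48 h, resazurin was added for a further 16 h. Fluorescence read at ex 545/em 590 nm. EC50 and EC90 taken from three independent replicates.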

[3] = Apparent permeability across apical to basolateral side in MDCK-MDR1 cells at 10 uM measured for 60 mins by LC-MS/MS analysis; assay type: ADME, cell-based, Canis lupus familiaris; details: dog
Outline: (§1)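 MDCKII-hMDR1 monolayers on inserts, compound 10 μM (1% DMSO) in duplicate, 60 min at 37 °C, bidirectional, with and without elacridar 2 μM. Amprenavir as P-gp control, Lucifer yellow for monolayer integrity; compound quantified by LC–MS/MS.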

[4] = Apparent permeability across basolateral to apical side in MDCK-MDR1 cells at 10 uM measured for 60 mins by LC-MS/MS analysis; assay type: ADME, cell-based, Canis lupus familiaris; details: dog, MDCK-MDR1; outline: as §1
[5] = Efflux ratio of apparent permeability across basolateral to apical side over apical to basolateral side in MDCK-MDR1 cells at 10 uM measured for 60 mins by LC-MS/MS analysis; assay type: ADME, cell-based, Canis lupus familiaris; details: dog, mdck-mdr1, 1 h
Outline: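 MDCKII cells overexpressing human MDR1 (P-glycoprotein) grown as monolayers on inserts; bidirectional transport (apical-to-basolateral and basolateral-to-apical) of 10 μM compound (1% DMSO) at 37 °C for 60 min, in duplicate, with and without P-gp inhibitor elacridar (2 μM). Monolayer integrity checked with Lucifer yellow; amprenavir as P-gp control. Compound quantified by LC–MS/MS; efflux ratio = BA Papp/AB Papp.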

[6] = Metabolic stability in mouse liver microsomes assessed as half life at 1 uM measured upto 60 mins in presence of NADPH by LC-MS/MS analysis; assay type: ADME, Microsome; details: 1 h

Row | SMILES | EC50 at 6 days [1] | selectivity ratio [2] | EC50 (Trypanosoma brucei) | EC90 (Trypanosoma brucei) | Papp A→B at 1 h, 10 µM [3] | Papp B→A at 1 h, 10 µM [4] | Ratio [5] | t1/2 [6]
1 | N=C(N)c1ccc2nc(/C=C/c3nc4ccc(C(=N)N)cc4s3)sc2c1 | 2.48 µM | 210 | 0.012 µM | 0.022 µM | – | – | – | –
2 | C(=C\c1nc2ccc(C3=NCCCN3)cc2s1)/c1nc2ccc(C3=NCCCN3)cc2s1 | 51.8 µM | 520 | 0.1 µM | 0.16 µM | – | – | – | –
3 | c1cc2nc(CCCCCCc3nc4ccc(C5=NCCCN5)cc4s3)sc2cc1C1=NCCCN1 | > 130 µM | > 4600 | 0.028 µM | 0.056 µM | – | – | – | –
4 | c1cc2nc(CCCc3nc4ccc(C5=NCCN5)cc4s3)sc2cc1C1=NCCN1 | > 150 µM | > 28 | 5.39 µM | 9.01 µM | – | – | – | –
5 | c1cc2nc(C3CCC(c4nc5ccc(C6=NCCN6)cc5s4)CC3)sc2cc1C1=NCCN1 (stereo not drawn) | 4.15 µM | 17 | 0.24 µM | 0.49 µM | – | – | – | –
6 | N=C(N)c1ccc2nc(CCCCCCc3nc4ccc(C(=N)N)cc4s3)sc2c1 | 42.5 µM | 48 | 0.89 µM | 1.52 µM | – | – | – | –
7 | N=C(N)c1ccc2nc(CCCCCc3nc4ccc(C(=N)N)cc4s3)sc2c1 | 114 µM | 1200 | 0.098 µM | 0.145 µM | – | – | – | –
8 | O=C(O)Cc1ccccc1Nc1c(Cl)cccc1Cl [DICLOFENAC] | – | – | – | – | 47.3 ×10⁻⁶ cm/s | 31.2 ×10⁻⁶ cm/s | 0.7 | –
9 | c1cc2nc(CCc3nc4ccc(C5=NCCCN5)cc4s3)sc2cc1C1=NCCCN1 | > 140 µM | > 59 | 2.38 µM | 3.48 µM | – | – | – | –
10 | N=C(N)c1ccc2nc(CCc3nc4ccc(C(=N)N)cc4s3)sc2c1 | > 170 µM | > 680 | 0.25 µM | 0.4 µM | – | – | – | –
11 | C(=C\c1nc2ccc(C3=NCCN3)cc2s1)/c1nc2ccc(C3=NCCN3)cc2s1 | 4.1 µM | 22 | 0.19 µM | 0.68 µM | – | – | – | –
12 | c1cc2nc(CCCCCCc3nc4ccc(C5=NCCN5)cc4s3)sc2cc1C1=NCCN1 | 10.9 µM | 13 | 0.82 µM | 1.88 µM | – | – | – | –
13 | c1cc2nc(CCc3nc4ccc(C5=NCCN5)cc4s3)sc2cc1C1=NCCN1 | 80.6 µM | 22 | 3.64 µM | 7.82 µM | – | – | – | –
14 | N=C(N)c1ccc2nc(CCCCCCCc3nc4ccc(C(=N)N)cc4s3)sc2c1 | 13.9 µM | 18 | 0.74 µM | 1.39 µM | – | – | – | –
15 | Cn1c(=O)c2c(ncn2C)n(C)c1=O [CAFFEINE] | – | – | – | – | – | – | – | > 60 min
16 | N=C(N)c1ccc2nc(CCCCc3nc4ccc(C(=N)N)cc4s3)sc2c1 | 134 µM | 2100 | 0.063 µM | 0.131 µM | – | – | – | –
17 | c1cc2nc(CCCCc3nc4ccc(C5=NCCN5)cc4s3)sc2cc1C1=NCCN1 | 93 µM | 82 | 1.14 µM | 1.87 µM | – | – | – | –
18 | C[C@]12CC[C@H]3[C@@H](CCC4=CC(=O)CC[C@@]43C)[C@@H]1CC[C@@H]2O [TESTOSTERONE] | – | – | – | – | – | – | – | 6.7 min
19 | CSc1ccc(OCc2ncc([N+](=O)[O-])n2C)cc1 [FEXINIDAZOLE] | – | – | 2.4 µM | 4.51 µM | – | – | – | –
20 | N=C(N)c1ccc2nc(CCCc3nc4ccc(C(=N)N)cc4s3)sc2c1 | > 160 µM | > 470 | 0.34 µM | 0.75 µM | – | – | – | –
21 | c1cc2nc(CCCCCc3nc4ccc(C5=NCCN5)cc4s3)sc2cc1C1=NCCN1 | 93.5 µM | 60 | 1.56 µM | 2.11 µM | – | – | – | –
22 | c1cc2nc(C3CCC(c4nc5ccc(C6=NCCCN6)cc5s4)CC3)sc2cc1C1=NCCCN1 (stereo not drawn) | > 130 µM | > 6200 | 0.021 µM | 0.031 µM | – | – | – | –
23 | CC(C)CN(C[C@@H](O)[C@H](Cc1ccccc1)NC(=O)O[C@H]1CCOC1)S(=O)(=O)c1ccc(N)cc1 [AMPRENAVIR] | – | – | – | – | 0.5 ×10⁻⁶ cm/s | – | – | –
24 | c1cc2nc(CCCCc3nc4ccc(C5=NCCCN5)cc4s3)sc2cc1C1=NCCCN1 | > 130 µM | > 680 | 0.19 µM | 0.31 µM | – | – | – | –
25 | c1cc2nc(CCCCCCCc3nc4ccc(C5=NCCN5)cc4s3)sc2cc1C1=NCCN1 | 6.85 µM | 4.6 | 1.49 µM | 2.52 µM | – | – | – | –

Source: ChEMBL document CHEMBL5365494, “Bis-6-amidino-benzothiazole Derivative that Cures Experimental Stage 1 African Trypanosomiasis with a Single Dose” (J Med Chem, 2023)
